Test results published in ChEMBL document CHEMBL1821554, “Synthesis and anticancer activity of chalcone-pyrrolobenzodiazepine conjugates linked via 1,2,3-triazole ring side-armed with alkane spacers” (2011).
The source made the active and inactive calls. The rule behind the calls is not given here.

Legend:
ZR-75-1 = test: Anticancer activity against human ZR-75-1 cells by SRB method; assay type: functional
In short: (§1)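 Growth inhibition over a panel of human cancer lines (lung, ovarian, oral, colon, prostate, cervix, breast). Value is the 50% growth-inhibition concentration, reported as the mean ± standard error of the mean of three determinations.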

MCF7 [1] = test: Anticancer activity against human MCF7 cells by SRB method; assay type: functional; in short: as §1
HOP-62 = test: Anticancer activity against human HOP62 cells by SRB method; assay type: functional; in short: as §1
[2] = Anticancer activity against human Gurav cells by SRB method; assay type: functional; in short: as §1
A549 = test: Anticancer activity against human A549 cells by SRB method; assay type: functional; in short: as §1
A2780 = test: Anticancer activity against human A2780 cells by SRB method; assay type: functional; in short: as §1
[3] = Anticancer activity against human DWD cells by SRB method; assay type: functional; in short: as §1
KB = test: Anticancer activity against human KB cells by SRB method; assay type: functional; in short: as §1
PC-3 = test: Anticancer activity against human PC3 cells by SRB method; assay type: functional; in short: as §1
SiHa = test: Anticancer activity against human SiHa cells by SRB method; assay type: functional; in short: as §1
MCF7 [4] = test: Cytotoxicity against human MCF7 cells assessed as reduction in cell viability at 4 uM after 24 hrs by MTT assay; assay type: functional, cell-based
In short: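 MCF-7 cells were seeded at 10,000 per well and left overnight, then treated with 4 µM compound for 24 h. MTT was added for 2 h at 37 °C, formazan was solubilized in extraction buffer, and OD was read at 570 nm. Untreated cells served as control. Three independent experiments, SD.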

MCF7 [5] = test: Cytotoxicity against human MCF7 cells assessed as reduction in cell viability at 2 uM after 24 hrs by MTT assay; assay type: functional, cell-based
MCF7 [6] = test: Cell cycle arrest in human MCF7 cells assessed as accumulation at G0/G1 phase at 4 uM after 24 hrs using propidium iodide staining based flow cytometric analysis; assay type: functional
In short: (§2)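 MCF-7 cells were seeded at 5 × 10^5 per 60 mm dish and grown for 24 h, then exposed to 4 µM compound for 24 h. Cells were trypsinized, fixed in ice-cold 70% ethanol at 4 °C for 30 min and treated with 1 mg/ml RNase at 37 °C for 30 min. They were stained with propidium iodide/citrate/Triton X-100, and DNA content was read on 20,000 events by flow cytometry. Three independent repeats.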

MCF7 [7] = test: Cell cycle arrest in human MCF7 cells assessed as accumulation at G0 phase at 10 uM after 24 hrs using propidium iodide staining based flow cytometric analysis (reference value: 1.27 +/- 0.08 %); assay type: functional
MCF7 [8] = test: Cell cycle arrest in human MCF7 cells assessed as accumulation at G1 phase at 10 uM after 24 hrs using propidium iodide staining based flow cytometric analysis (reference value: 47.64 +/- 1.49 %); assay type: functional
MCF7 [9] = test: Cell cycle arrest in human MCF7 cells assessed as accumulation at S phase at 10 uM after 24 hrs using propidium iodide staining based flow cytometric analysis (reference value: 12.92 +/- 1 %); assay type: functional
MCF7 [10] = test: Cell cycle arrest in human MCF7 cells assessed as accumulation at G2/M phase at 10 uM after 24 hrs using propidium iodide staining based flow cytometric analysis (reference value: 38.15 +/- 1.068 %); assay type: functional
MCF7 [11] = test: Induction of cell cycle arrest at G1 phase in human MCF7 cells at 4 uM after 24 hrs using propidium iodide staining based flow cytometric analysis; assay type: functional; in short: as §2
MCF7 [12] = test: Downregulation of cyclin D1 protein expression in human MCF7 cells at 4 uM after 24 hrs by Western blot analysis; assay type: functional, cell-based
In short: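 MCF-7 cells at 80% confluency were treated with 4 µM compound for 24 h. Cells were lysed in RIPA buffer with protease inhibitors and protein was quantified by Bradford. 50 µg per lane was run on 12% SDS-PAGE and transferred to PVDF. Blots were probed overnight at 4 °C with rabbit polyclonal anti-cyclin D1, with β-actin as loading control, and detected by chemiluminescence.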

[13] = target: G1/S-specific cyclin-D1 (Homo sapiens) (UniProt P24385); test: Down regulation of Cyclin D1 promoter activity expressed in human MCF7 cells co-transfected with luciferase gene at 4 uM after 24 hrs by luciferase reporter gene assay; assay type: cell-based
Sequence of G1/S-specific cyclin-D1 (Homo sapiens) (P24385 whole entry): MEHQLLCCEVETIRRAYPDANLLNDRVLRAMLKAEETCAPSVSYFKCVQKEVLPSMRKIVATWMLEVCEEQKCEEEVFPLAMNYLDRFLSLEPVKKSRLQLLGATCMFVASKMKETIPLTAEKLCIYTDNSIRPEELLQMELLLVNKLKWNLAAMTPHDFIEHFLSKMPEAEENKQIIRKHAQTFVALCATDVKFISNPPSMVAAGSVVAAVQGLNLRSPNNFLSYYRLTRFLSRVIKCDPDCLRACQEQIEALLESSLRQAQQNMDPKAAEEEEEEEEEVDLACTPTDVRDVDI
In short: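 MCF-7 cells were transfected for 24 h with the cyclin D1 promoter (−1745) luciferase construct, which contains an NF-kB site. Cells were then treated with 4 µM compound (final) for a further 24 h, and lysate luciferase was measured by luminometer. Untransfected cells served as negative control and transfected untreated cells as control.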

[14] = Down regulation of NF-kappaB activity expressed in human MCF7 cells transfected with NF-kB SEAP plasmid at 4 uM after 24 hrs by chemiluminescence-based luminometric analysis; assay type: cell-based
In short: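 MCF-7 cells were transiently transfected with the NF-kB SEAP plasmid using lipofectamine 2000. After 24 h, cells were treated with 4 µM compound for 24 h. Lysates were assayed with a chemiluminescent reagent and read by luminometry and by 30 min X-ray film exposure. Transfected untreated cells served as control.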

MCF7 [15] = test: Induction of apoptosis in human MCF7 cells assessed as down regulation of Bcl2 expression at 4 uM after 24 hrs by ELISA; assay type: functional, cell-based
In short: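 MCF-7 cells were treated with 4 µM compound for 24 h. Lysates were added to Bcl2 antibody-coated wells, followed by biotinylated anti-human Bcl2 monoclonal antibody, and bound Bcl2 was detected with streptavidin-HRP (sandwich ELISA).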

MCF7 [16] = test: Induction of apoptosis in human MCF7 cells assessed as down regulation of Bcl-xL expression at 4 uM after 24 hrs by Western blot
COLO 205 = test: Anticancer activity against human COLO205 cells by SRB method; assay type: functional; in short: as §1

Structure (SMILES) | GI50 (MCF7 [1]) [nM] | GI50 (A549) [nM] | GI50 (A2780) [nM] | GI50 (KB) [nM] | GI50 (PC-3) [nM] | GI50 (COLO 205) [nM] | GI50 (ZR-75-1) [nM] | GI50 (HOP-62) [nM] | GI50 [2] [nM] | GI50 [3] [nM] | GI50 (SiHa) [nM] | Activity (MCF7 [4]) | Activity (MCF7 [5]) | Activity (MCF7 [6]) [%] | Activity (MCF7 [7]) [%] | Activity (MCF7 [8]) [%] | Activity (MCF7 [9]) [%] | Activity (MCF7 [10]) [%] | Activity (MCF7 [11]) | Activity (MCF7 [12]) | other results
COc1cc2c(cc1OC)C(=O)N1C[C@@H](n3cc(COc4ccc(/C=C/C(=O)c5ccccc5O)cc4OC)nn3)C[C@H]1C=N2 | 2350 | 2780 | 150 | – | 2230 | 110 | – | – | 2510 | 2700 | – | – | inactive | 55.24 | 5.19 | 50.9 | 8.71 | 35.19 | Active | – | –
COc1cccc2c1C(=O)c1c(O)c3c(c(O)c1C2=O)C[C@@](O)(C(=O)CO)C[C@@H]3O[C@H]1C[C@H](N)[C@H](O)[C@H](C)O1 [DOXORUBICIN] | 170 | – | 160 | 170 | – | 140 | – | 140 | 170 | 100 | 170 | – | – | – | – | – | – | – | – | – | –
COc1cc2c(cc1OCc1ccccc1)N=C[C@@H]1C[C@H](n3cc(COc4ccc(/C=C/C(=O)c5ccccc5O)cc4OC)nn3)CN1C2=O | – | – | – | – | – | – | – | – | – | – | – | – | inactive | 59.79 | 5.21 | 54.61 | 6.65 | 32.06 | Active | – | –
COc1cc2c(cc1O)N=C[C@@H]1CCCN1C2=O | 170 | 160 | 140 | 170 | 200 | 110 | – | 150 | 160 | – | 170 | Active | – | 71.1 | 7.62 | 61.81 | 9.67 | 20.89 | – | Active | Activity [13]: Active; Activity [14]: Active; Activity (MCF7 [15]): Active; Activity (MCF7 [16]): Active
COc1ccc(/C=C/C(=O)c2ccc(O)cc2)cc1O | – | – | – | – | – | – | – | – | – | – | – | Active | – | 64.11 | 10.15 | 51.61 | 6.55 | 31.5 | – | – | –

Second part, led by results:

GI50 (MCF7 [1]) [nM] | GI50 (A549) [nM] | GI50 (A2780) [nM] | GI50 (KB) [nM] | GI50 (PC-3) [nM] | GI50 (COLO 205) [nM] | Structure (SMILES) | GI50 (ZR-75-1) [nM] | GI50 (HOP-62) [nM] | GI50 [2] [nM] | GI50 [3] [nM] | GI50 (SiHa) [nM] | Activity (MCF7 [4]) | Activity (MCF7 [5]) | Activity (MCF7 [6]) [%] | Activity (MCF7 [7]) [%] | Activity (MCF7 [8]) [%] | Activity (MCF7 [9]) [%] | Activity (MCF7 [10]) [%] | Activity (MCF7 [11]) | Activity (MCF7 [12]) | other results
160 | 150 | 120 | 2030 | 160 | – | COc1cc(/C=C/C(=O)c2ccc(O)cc2)ccc1OCCCn1cc(COc2cc3c(cc2OC)C(=O)N2CCC[C@H]2C=N3)nn1 | 170 | 170 | 130 | 120 | 180 | Active | inactive | 87.7 | 13.67 | 72.51 | 6.48 | 7.33 | Active | Active | Activity [13]: Active; Activity [14]: Active; Activity (MCF7 [15]): Active; Activity (MCF7 [16]): Active
160 | < 150 | 110 | 160 | 150 | 110 | COc1cc(/C=C/C(=O)c2ccc(O)cc2)ccc1OCCCCn1cc(COc2cc3c(cc2OC)C(=O)N2CCC[C@H]2C=N3)nn1 | 160 | 190 | 130 | < 160 | 2520 | – | – | – | – | – | – | – | – | – | –
2400 | 2330 | 170 | 2190 | 2480 | 150 | COc1cc(/C=C/C(=O)c2ccccc2O)ccc1OCCCn1cc(COc2cc3c(cc2OC)C(=O)N2CCC[C@H]2C=N3)nn1 | 2200 | 2920 | 2310 | – | – | Active | inactive | 76.87 | 12.06 | 64.08 | 9.52 | 14.32 | Active | Active | Activity [13]: Active; Activity [14]: Active; Activity (MCF7 [15]): Active; Activity (MCF7 [16]): Active
160 | 190 | 130 | 2660 | 160 | < 100 | COc1cc(/C=C/C(=O)c2cc(Cl)ccc2O)ccc1OCCCCn1cc(COc2cc3c(cc2OC)C(=O)N2CCC[C@H]2C=N3)nn1 | 190 | 2500 | 1660 | < 170 | – | – | inactive | 61.38 | 10.51 | 50.63 | 7.74 | 31.07 | Active | – | –
140 | < 160 | 100 | 170 | 130 | – | COc1cc(/C=C/C(=O)c2ccccc2O)ccc1OCCCCn1cc(COc2cc3c(cc2OC)C(=O)N2CCC[C@H]2C=N3)nn1 | 150 | 160 | 120 | < 130 | 140 | Active | inactive | 89.1 | 10.79 | 77.47 | 4.99 | 7.07 | Active | Active | Activity [13]: Active; Activity [14]: Active; Activity (MCF7 [15]): Active; Activity (MCF7 [16]): Active
180 | 2090 | 150 | – | 190 | 100 | COc1cc(/C=C/C(=O)c2cc(Cl)ccc2O)ccc1OCCCCCn1cc(COc2cc3c(cc2OC)C(=O)N2CCC[C@H]2C=N3)nn1 | 2020 | 2280 | 190 | 2300 | – | – | inactive | 60.18 | 10.75 | 60.56 | 7.28 | 22.06 | Active | Active | Activity [13]: Active; Activity [14]: Active; Activity (MCF7 [15]): Active; Activity (MCF7 [16]): Active
2100 | 170 | 140 | 180 | 2040 | 140 | COc1cc(/C=C/C(=O)c2ccccc2O)ccc1OCCCCCn1cc(COc2cc3c(cc2OC)C(=O)N2CCC[C@H]2C=N3)nn1 | 170 | 2560 | 160 | 2300 | 2710 | – | inactive | 56.23 | 7.81 | 46.39 | 9.89 | 35.88 | Active | – | –
